According to ChEMBL document CHEMBL4138301, “Discovery of Tetralones as Potent and Selective Inhibitors of Acyl-CoA:Diacylglycerol Acyltransferase 1” (ACS Med Chem Lett, 2018):
Converted amounts (≈) assume the structure as drawn.

Experiments:
[1] = Kinetic solubility of the compound in pION buffer at pH 7.4 measured after 18 hrs; format: physicochemical; conditions: read-out: Kinetic_solubility
[2] = biological target: T1, Diacylglycerol O-acyltransferase 1 (Mus musculus) (UniProt Q9Z2A7); assay: Inhibition of DGAT1 in mouse C2C12 cells at 300 nM using [14C] oleic acid as substrate measured after 20 mins by phosphorimaging method relative to control; format: cell-based
T1 sequence (whole entry): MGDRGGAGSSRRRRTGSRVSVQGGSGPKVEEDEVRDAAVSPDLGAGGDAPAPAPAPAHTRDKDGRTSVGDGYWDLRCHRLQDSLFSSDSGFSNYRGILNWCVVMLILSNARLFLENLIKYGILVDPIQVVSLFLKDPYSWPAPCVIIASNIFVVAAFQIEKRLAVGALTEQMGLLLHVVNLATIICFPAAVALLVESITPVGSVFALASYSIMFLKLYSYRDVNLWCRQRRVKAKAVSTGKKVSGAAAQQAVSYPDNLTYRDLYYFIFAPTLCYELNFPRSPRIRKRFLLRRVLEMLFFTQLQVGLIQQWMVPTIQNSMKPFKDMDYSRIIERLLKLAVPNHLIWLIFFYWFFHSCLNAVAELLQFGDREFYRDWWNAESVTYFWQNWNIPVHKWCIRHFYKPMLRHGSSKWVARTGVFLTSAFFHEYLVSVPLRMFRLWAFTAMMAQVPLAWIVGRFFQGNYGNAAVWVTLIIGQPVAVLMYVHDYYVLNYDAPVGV

[3] = Oral bioavailability in Sprague-Dawley rat at 2 mg/kg; format: ADME, organism-based; conditions: in vivo
Summary of the method: (§1)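 Male animals, n = 3 per species: C57BL/6J mouse at 2.2 mg/kg IV and 2.7 mg/kg PO; Sprague–Dawley rat at 1 mg/kg IV and 2 mg/kg PO; Beagle dog at 1.8 mg/kg IV and 5.3 mg/kg PO. Plasma clearance, Vss, IV half-life and oral %F were derived from the plasma profiles.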

Mus musculus [4] = assay: In vivo inhibition of DGAT1 in corn oil-induced Swiss albino mouse hypertriglyceridemia model assessed as reduction in plasma triglyceride level at 0.3 mg/kg, po pretreated for 30 mins followed by coil oil challenge measured after 2.5 hrs relative to control; format: functional
Summary of the method: (§2)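 Male Swiss Albino mice were fasted overnight, then dosed orally at 0.03, 0.1, 0.3, 1, 3 or 10 mg/kg. Thirty minutes later they received an oral corn oil bolus of 5 mL/kg.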

[5] = Plasma clearance in C57BL/6J mouse at 2.2 mg/kg, iv or 2.7 mg/kg, po; format: ADME, organism-based; summary of the method: as §1
[6] = Volume of distribution at steady state in C57BL/6J mouse at 2.2 mg/kg, iv or 2.7 mg/kg, po; format: ADME, organism-based; conditions: in vivo, read-out: Vdss
Summary of the method: (§3)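 Male animals, n = 3 per species. Each was given a single intravenous dose and a separate oral dose, at the species-specific levels in the line. Plasma clearance, steady-state volume of distribution, IV half-life and oral bioavailability were derived from these studies.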

[7] = Half life in C57BL/6J mouse at 2.2 mg/kg, iv; format: ADME, organism-based; conditions: in vivo; summary of the method: as §1
[8] = Oral bioavailability in C57BL/6J mouse at 2.7 mg/kg; format: ADME, organism-based; conditions: in vivo; summary of the method: as §1
[9] = Plasma clearance in Sprague-Dawley rat at 1 mg/kg, iv or 2 mg/kg, po; format: ADME, organism-based; summary of the method: as §1
[10] = Volume of distribution at steady state in Sprague-Dawley rat at 1 mg/kg, iv or 2 mg/kg, po; format: ADME, organism-based; conditions: in vivo, read-out: Vdss; summary of the method: as §3
[11] = Half life in Sprague-Dawley rat at 1 mg/kg, iv; format: ADME, organism-based; conditions: in vivo; summary of the method: as §1
[12] = Plasma clearance in Beagle dog at 1.8 mg/kg, iv or 5.3 mg/kg, po; format: ADME, organism-based, Canis lupus familiaris; summary of the method: as §1
[13] = Volume of distribution at steady state in Beagle dog at 1.8 mg/kg, iv or 5.3 mg/kg, po; format: ADME, organism-based, Canis lupus familiaris; conditions: in vivo, read-out: Vdss; summary of the method: as §3
[14] = Half life in Beagle dog at 1.8 mg/kg, iv; format: ADME, organism-based, Canis lupus familiaris; conditions: in vivo; summary of the method: as §1
[15] = Oral bioavailability in Beagle dog at 5.3 mg/kg; format: ADME, organism-based, Canis lupus familiaris; conditions: in vivo; summary of the method: as §1
Mus musculus [16] = assay: In vivo inhibition of DGAT1 in corn oil-induced Swiss albino mouse hypertriglyceridemia model assessed as reduction in plasma triglyceride level at 0.03 mg/kg, po pretreated for 30 mins followed by coil oil challenge measured after 2.5 hrs relative to control; format: functional; summary of the method: as §2
Mus musculus [17] = assay: In vivo inhibition of DGAT1 in corn oil-induced Swiss albino mouse hypertriglyceridemia model assessed as reduction in plasma triglyceride level at 0.1 mg/kg, po pretreated for 30 mins followed by coil oil challenge measured after 2.5 hrs relative to control; format: functional; summary of the method: as §2
Mus musculus [18] = assay: In vivo inhibition of DGAT1 in corn oil-induced Swiss albino mouse hypertriglyceridemia model assessed as reduction in plasma triglyceride level at 1 mg/kg, po pretreated for 30 mins followed by coil oil challenge measured after 2.5 hrs relative to control; format: functional; summary of the method: as §2
Mus musculus [19] = assay: In vivo inhibition of DGAT1 in corn oil-induced Swiss albino mouse hypertriglyceridemia model assessed as reduction in plasma triglyceride level at 3 mg/kg, po pretreated for 30 mins followed by coil oil challenge measured after 2.5 hrs relative to control; format: functional; summary of the method: as §2
Mus musculus [20] = assay: In vivo inhibition of DGAT1 in corn oil-induced Swiss albino mouse hypertriglyceridemia model assessed as reduction in plasma triglyceride level at 10 mg/kg, po pretreated for 30 mins followed by coil oil challenge measured after 2.5 hrs relative to control; format: functional; summary of the method: as §2
Salmonella typhimurium [21] = assay: Mutagenicity in Salmonella typhimurium TA1535 in presence of S9 fraction by Ames test; format: toxicity, organism-based; conditions: salmonella enterica subsp. enterica serovar typhimurium
Salmonella typhimurium [22] = assay: Mutagenicity in Salmonella typhimurium TA1537 in presence of S9 fraction by Ames test; format: toxicity, organism-based; conditions: salmonella enterica subsp. enterica serovar typhimurium
Salmonella typhimurium [23] = assay: Mutagenicity in Salmonella typhimurium TA98 in presence of S9 fraction by Ames test; format: toxicity, organism-based; conditions: salmonella enterica subsp. enterica serovar typhimurium
Salmonella typhimurium [24] = assay: Mutagenicity in Salmonella typhimurium TA100 in presence of S9 fraction by Ames test; format: toxicity, organism-based; conditions: salmonella enterica subsp. enterica serovar typhimurium
Escherichia coli [25] = assay: Mutagenicity in Escherichia coli WP2uvrA in presence of S9 fraction by Ames test; format: toxicity, organism-based
Salmonella typhimurium [26] = assay: Mutagenicity in Salmonella typhimurium TA1535 in absence of S9 fraction by Ames test; format: toxicity, organism-based; conditions: salmonella enterica subsp. enterica serovar typhimurium
Salmonella typhimurium [27] = assay: Mutagenicity in Salmonella typhimurium TA1537 in absence of S9 fraction by Ames test; format: toxicity, organism-based; conditions: salmonella enterica subsp. enterica serovar typhimurium
Salmonella typhimurium [28] = assay: Mutagenicity in Salmonella typhimurium TA98 in absence of S9 fraction by Ames test; format: toxicity, organism-based; conditions: salmonella enterica subsp. enterica serovar typhimurium
Salmonella typhimurium [29] = assay: Mutagenicity in Salmonella typhimurium TA100 in absence of S9 fraction by Ames test; format: toxicity, organism-based; conditions: salmonella enterica subsp. enterica serovar typhimurium
Escherichia coli [30] = assay: Mutagenicity in Escherichia coli WP2uvrA in absence of S9 fraction by Ames test; format: toxicity, organism-based
Mus musculus [31] = species on record: Mus musculus; assay: animal or person; conditions: Swiss, po

CCC1(CC(=O)O)CCc2cc(-c3ccc(NC(=O)Nc4ccc(C)cc4)cc3)ccc2C1=O (centres undefined)
solubility kinetic at 18 h [1]: 36 µg/mL (≈ 78.9 µM)

CCC1(CC(=O)O)CCc2cc(-c3ccc(NC(=O)Nc4ccc(Cl)cc4)cc3)ccc2C1=O (racemic)
solubility kinetic at 18 h [1]: 100 µg/mL (≈ 210 µM) | inhibition [2]: 72%

CC[C@@]1(CC(=O)O)CCc2cc(-c3ccc(NC(=O)Nc4ccc(F)c(F)c4)cc3Cl)ccc2C1=O
solubility kinetic at 18 h [1]: 125 µg/mL (≈ 244 µM) | bioavailability [3]: 51%

CC[C@]1(CC(=O)O)CCc2cc(-c3ccc(NC(=O)Nc4cccc(C(F)(F)F)c4)cc3)ccc2C1=O
solubility kinetic at 18 h [1]: 88 µg/mL (≈ 172 µM) | inhibition [2]: 27%

CC[C@]1(CC(=O)O)CCc2cc(-c3ccc(NC(=O)Nc4ccc(Cl)cc4)cc3)ccc2C1=O
solubility kinetic at 18 h [1]: 0.4 µg/mL (≈ 0.839 µM)

Nc1ncnc2c1C(=O)N(c1ccc([C@H]3CC[C@H](CC(=O)O)CC3)cc1)CCO2 [PF-04620110]
inhibition in vivo at 0.3 mg/kg (Mus musculus [4]): 94%

COc1cccc(NC(=O)Nc2ccc(-c3ccc4c(c3)CCC(C)(CC(=O)O)C4=O)cc2)c1 (centres undefined)
solubility kinetic at 18 h [1]: 40 µg/mL (≈ 87.2 µM)

O=C(O)CC1(CC(F)(F)F)CCc2cc(-c3ccc(NC(=O)Nc4ccccc4)cc3)ccc2C1=O (centres undefined)
solubility kinetic at 18 h [1]: 30 µg/mL (≈ 60.4 µM)

CC[C@@]1(CC(=O)O)CCc2cc(-c3ccc(NC(=O)Nc4cccc(C(F)(F)F)c4)cc3Cl)ccc2C1=O
solubility kinetic at 18 h [1]: 151 µg/mL (≈ 277 µM) | bioavailability [3]: 23%

CCC1(CC(=O)O)CCc2cc(-c3ccc(NC(=O)Nc4cccc(F)c4)cc3)ccc2C1=O (centres undefined)
solubility kinetic at 18 h [1]: 38 µg/mL (≈ 82.5 µM)

CC[C@@]1(CC(=O)O)CCc2cc(-c3ccc(NC(=O)Nc4cccc(C(F)(F)F)c4)cc3)ccc2C1=O
solubility kinetic at 18 h [1]: 78 µg/mL (≈ 153 µM) | inhibition [2]: 75% | clearance [5]: 42.3 mL/min/kg | Vd [6]: 2.4 L/kg | half-life [7]: 2.6 h | bioavailability [8]: 54% | clearance [9]: 6.3 mL/min/kg | Vd [10]: 1 L/kg | half-life [11]: 3.9 h | bioavailability [3]: 87% | clearance [12]: 4.6 mL/min/kg | Vd [13]: 0.6 L/kg | half-life [14]: 4.6 h | bioavailability [15]: 149% | inhibition in vivo at 0.03 mg/kg (Mus musculus [16]): 19% | inhibition in vivo at 0.1 mg/kg (Mus musculus [17]): 33% | inhibition in vivo at 0.3 mg/kg (Mus musculus [4]): 60% | inhibition in vivo at 1 mg/kg (Mus musculus [18]): 71% | inhibition in vivo at 3 mg/kg (Mus musculus [19]): 91% | inhibition in vivo at 10 mg/kg (Mus musculus [20]): 99% | Activity (Salmonella typhimurium [21]): Non-Toxic | Activity (Salmonella typhimurium [22]): Non-Toxic | Activity (Salmonella typhimurium [23]): Non-Toxic | Activity (Salmonella typhimurium [24]): Non-Toxic | Activity (Escherichia coli [25]): Non-Toxic | Activity (Salmonella typhimurium [26]): Non-Toxic | Activity (Salmonella typhimurium [27]): Non-Toxic | Activity (Salmonella typhimurium [28]): Non-Toxic | Activity (Salmonella typhimurium [29]): Non-Toxic | Activity (Escherichia coli [30]): Non-Toxic | ED50 (Mus musculus [31]): 0.23 mg/kg

CCC1(CC(=O)O)CCc2cc(-c3ccc(NC(=O)Nc4ccccc4C(F)(F)F)cc3)ccc2C1=O (centres undefined)
solubility kinetic at 18 h [1]: 26 µg/mL (≈ 50.9 µM)

Cc1cccc(NC(=O)Nc2ccc(-c3ccc4c(c3)CCC(C)(CC(=O)O)C4=O)cc2)c1 (centres undefined)
solubility kinetic at 18 h [1]: 103 µg/mL (≈ 233 µM)

CCCC1(CC(=O)O)CCc2cc(-c3ccc(NC(=O)Nc4ccccc4)cc3)ccc2C1=O (centres undefined)
solubility kinetic at 18 h [1]: 74 µg/mL (≈ 162 µM)

CCC1(CC(=O)O)CCc2cc(-c3ccc(NC(=O)Nc4ccccc4)cc3)ccc2C1=O (centres undefined)
solubility kinetic at 18 h [1]: 34 µg/mL (≈ 76.8 µM)
